Test results published in ChEMBL document CHEMBL2321771, “Inhibition of Ebola Virus Infection: Identification of Niemann-Pick C1 as the Target by Optimization of a Chemical Probe” (ACS Med Chem Lett, 2013).
Calls of active or inactive are those of the source. No cut-off for these calls is given here.

test system: Ebolavirus; test: Antiviral activity against Ebola virus by cell based luciferase reporter gene assay; assay type: functional, Ebola virus sp.; settings: Orthoebolavirus

SMILES | IC50 [µM]
O=C(NCC(=O)N1CCN(Cc2ccccc2)CC1)C1CCCCC1 | 27
N#Cc1ccc(COc2ccccc2CN2CCN(C(=O)CNC(=O)CC34CC5CC(CC(C5)C3)C4)CC2)cc1 | 4.4
O=C(CC12CC3CC(CC(C3)C1)C2)NCC(=O)N1CCN(C(c2ccccc2)c2ccccc2)CC1 | > 10
O=C(CC12CC3CC(CC(C3)C1)C2)NCC(=O)N1CCN(Cc2ccc(Cl)c(Cl)c2)CC1 | 0.75
Cc1cccc(COc2ccccc2CN2CCN(C(=O)CNC(=O)CC34CC5CC(CC(C5)C3)C4)CC2)c1 | 0.35
N#Cc1ccccc1CN1CCN(C(=O)CNC(=O)CC23CC4CC(CC(C4)C2)C3)CC1 | 3.9
CN(C)C(=O)c1ccc(COc2ccccc2CN2CCN(C(=O)CNC(=O)CC34CC5CC(CC(C5)C3)C4)CC2)cc1 | 3.3
O=C(CC12CC3CC(CC(C3)C1)C2)NCC(=O)N1CCN(Cc2ccccc2OCc2ccc(C(=O)O)cc2)CC1 | 4
O=C(CC12CC3CC(CC(C3)C1)C2)NCCCC(=O)N1CCN(Cc2ccccc2)CC1 | 22
O=C(NCC(=O)N1CCN(Cc2ccccc2)CC1)c1ccccc1 | 31
O=C(CC12CC3CC(CC(C3)C1)C2)NCC(=O)N1CCN(Cc2ccccc2O)CC1 | 2.9
COC(=O)c1ccccc1CN1CCN(C(=O)CNC(=O)CC23CC4CC(CC(C4)C2)C3)CC1 | 8
CNC(=O)c1ccc(COc2ccccc2CN2CCN(C(=O)CNC(=O)CC34CC5CC(CC(C5)C3)C4)CC2)cc1 | 2.1
O=C(CC12CC3CC(CC(C3)C1)C2)NCC(=O)N1CCN(Cc2ccccc2Br)CC1 | 3.4
O=C(CC12CC3CC(CC(C3)C1)C2)NCC(=O)N1CCN(C(=O)c2ccccc2)CC1 | 3
O=C(CC12CC3CC(CC(C3)C1)C2)NCC(=O)N1CCN(Cc2ccccc2C(=O)O)CC1 | > 40
CC(=O)Nc1ccc(CN2CCN(C(=O)CNC(=O)CC34CC5CC(CC(C5)C3)C4)CC2)cc1 | 7.5
O=C(CC12CC3CC(CC(C3)C1)C2)NCC(=O)N1CCN(Cc2ccncc2)CC1 | 14.5
O=C(Cc1ccc(Cl)cc1)NCC(=O)N1CCN(Cc2ccccc2)CC1 | 19
O=C(CC12CC3CC(CC(C3)C1)C2)NCC(=O)N1CCN(Cc2ccccc2OCc2ccccc2[N+](=O)[O-])CC1 | 1.6
O=C(CC12CC3CC(CC(C3)C1)C2)NCC(=O)N1CCN(Cc2cc(Br)ccc2O)CC1 | 0.5
O=C(CC12CC3CC(CC(C3)C1)C2)NCC(=O)N1CCN(Cc2cccnc2)CC1 | 6.8
COc1cccc(COc2ccccc2CN2CCN(C(=O)CNC(=O)CC34CC5CC(CC(C5)C3)C4)CC2)c1 | 1.9

SMILES | IC50 [µM]
CC(OCc1ccccc1)C(NC(=O)CC12CC3CC(CC(C3)C1)C2)C(=O)N1CCN(Cc2ccccc2)CC1 (stereo unspecified) | 29
O=C(CC12CC3CC(CC(C3)C1)C2)NCC(=O)N1CCN(Cc2ccc(O)cc2)CC1 | 7
COc1ccc(CN2CCN(C(=O)CNC(=O)CC34CC5CC(CC(C5)C3)C4)CC2)cc1 | 5.4
Cc1cc(O)cc(C)c1CN1CCN(C(=O)CNC(=O)CC23CC4CC(CC(C4)C2)C3)CC1 | 8
CC(NC(=O)CC12CC3CC(CC(C3)C1)C2)C(=O)N1CCN(Cc2ccccc2)CC1 (stereo unspecified) | > 40
O=C(CC12CC3CC(CC(C3)C1)C2)NCC(=O)N1CCN(Cc2ccccn2)CC1 | 8.5
O=C(CC12CC3CC(CC(C3)C1)C2)NCC(=O)N1CCN(Cc2ccccc2Cl)CC1 | 3.2
COc1ccccc1CN1CCN(C(=O)CNC(=O)CC23CC4CC(CC(C4)C2)C3)CC1 | 2.1
N#CCC(NC(=O)CC12CC3CC(CC(C3)C1)C2)C(=O)N1CCN(Cc2ccccc2)CC1 (stereo unspecified) | 22
COc1cccc(CN2CCN(C(=O)CNC(=O)CC34CC5CC(CC(C5)C3)C4)CC2)c1 | 2
O=C(CC12CC3CC(CC(C3)C1)C2)NCCC(=O)N1CCN(Cc2ccccc2)CC1 | 17
N#Cc1cccc(CN2CCN(C(=O)CNC(=O)CC34CC5CC(CC(C5)C3)C4)CC2)c1 | 1.2
O=C(CC12CC3CC(CC(C3)C1)C2)NCC(=O)N1CCN(Cc2ccccc2)CC1 | 1.3
O=C(CC12CC3CC(CC(C3)C1)C2)NCC(=O)N1CCN(Cc2ccc(Br)cc2)CC1 | 3.2
O=C(CC12CC3CC(CC(C3)C1)C2)NCC(=O)N1CCN(Cc2ccccc2OCc2ccc([N+](=O)[O-])cc2)CC1 | 1.7
Cc1cccc(CN2CCN(C(=O)CNC(=O)CC34CC5CC(CC(C5)C3)C4)CC2)c1 | 1.1
CC(C)(C)CC(=O)NCC(=O)N1CCN(Cc2ccccc2)CC1 | > 40
O=C(CC12CC3CC(CC(C3)C1)C2)NCC(=O)N1CCN(Cc2ccccc2OCc2ccncc2)CC1 | 0.8
O=C(CC12CC3CC(CC(C3)C1)C2)NCC(=O)N1CCN(Cc2ccccc2OCc2cccnc2)CC1 | 2.1
O=C(CC12CC3CC(CC(C3)C1)C2)NCC(=O)N1CCN(Cc2cccc(Br)c2)CC1 | 1
O=C(CC12CC3CC(CC(C3)C1)C2)NC(CCC(=O)OCc1ccccc1)C(=O)N1CCN(Cc2ccccc2)CC1 (stereo unspecified) | 8.7
O=C(CC12CC3CC(CC(C3)C1)C2)NCC(=O)N1CCN(Cc2ccc(C(=O)O)cc2)CC1 | > 40
O=C(CNC(=O)C12CC3CC(CC(C3)C1)C2)N1CCN(Cc2ccccc2)CC1 | 29

SMILES | IC50 [µM]
O=C(CC12CC3CC(CC(C3)C1)C2)NCC(=O)N1CCN(Cc2cccc3ccccc23)CC1 | 3.4
COC(=O)c1cccc(COc2ccccc2CN2CCN(C(=O)CNC(=O)CC34CC5CC(CC(C5)C3)C4)CC2)c1 | 2.4
CN(CC(=O)N1CCN(Cc2ccccc2)CC1)C(=O)CC12CC3CC(CC(C3)C1)C2 | 6.7
O=C(CC12CC3CC(CC(C3)C1)C2)NCC(=O)N1CCN(Cc2cccc(C(=O)O)c2)CC1 | > 40
O=C(CC12CC3CC(CC(C3)C1)C2)NCC(=O)N1CCN(Cc2cccc(OCc3ccccc3)c2)CC1 | 4
O=C(CC12CC3CC(CC(C3)C1)C2)NCC(=O)N1CCN(Cc2ccccc2OCc2ccccc2)CC1 | 2
O=C(Cc1ccccc1)NCC(=O)N1CCN(Cc2ccccc2)CC1 | > 40
O=C(CC12CC3CC(CC(C3)C1)C2)NCC(=O)N1CCN(Cc2ccc3ccccc3c2)CC1 | 3
CC(C)C(NC(=O)CC12CC3CC(CC(C3)C1)C2)C(=O)N1CCN(Cc2ccccc2)CC1 (stereo unspecified) | > 40
O=C(CC12CC3CC(CC(C3)C1)C2)NCC(=O)N1CCN(Cc2ccc(Cl)cc2Cl)CC1 | 6.6
N#Cc1ccc(CN2CCN(C(=O)CNC(=O)CC34CC5CC(CC(C5)C3)C4)CC2)cc1 | 8
CC(C)CC(NC(=O)CC12CC3CC(CC(C3)C1)C2)C(=O)N1CCN(Cc2ccccc2)CC1 (stereo unspecified) | 29
Cc1ccc(CN2CCN(C(=O)CNC(=O)CC34CC5CC(CC(C5)C3)C4)CC2)cc1 | 1.1
COC(=O)c1cccc(CN2CCN(C(=O)CNC(=O)CC34CC5CC(CC(C5)C3)C4)CC2)c1 | 14
O=C(CC12CC3CC(CC(C3)C1)C2)NCC(=O)N1CCC(Cc2ccccc2)CC1 | 1.3
O=C(CC12CC3CC(CC(C3)C1)C2)NCC(=O)N1CCN(Cc2ccccc2C(F)(F)F)CC1 | 1.8
O=C(CC1CCCCC1)NCC(=O)N1CCN(Cc2ccccc2)CC1 | > 40
CC(O)C(NC(=O)CC12CC3CC(CC(C3)C1)C2)C(=O)N1CCN(Cc2ccccc2)CC1 (stereo unspecified) | > 40
O=C(CC12CC3CC(CC(C3)C1)C2)NCC(=O)N1CCN(Cc2ccccc2OCc2cccc(Br)c2)CC1 | 2.4
COC(=O)c1ccc(CN2CCN(C(=O)CNC(=O)CC34CC5CC(CC(C5)C3)C4)CC2)cc1 | 15
O=C(CC12CC3CC(CC(C3)C1)C2)NCC(=O)N1CCN(Cc2cccc(C(F)(F)F)c2)CC1 | 2.6
O=C(CC12CC3CC(CC(C3)C1)C2)NCC(=O)N1CCN(Cc2ccc(Cl)cc2)CC1 | 2.5

target: T1, NPC intracellular cholesterol transporter 1 (Mus musculus) (UniProt O35604); test: Inhibition of mouse NPC1 interaction to Ebola virus GP expressed in LE/LY membrane of CHO cells by immunoblotting; assay type: cell-based; settings: not given
T1 sequence (whole entry): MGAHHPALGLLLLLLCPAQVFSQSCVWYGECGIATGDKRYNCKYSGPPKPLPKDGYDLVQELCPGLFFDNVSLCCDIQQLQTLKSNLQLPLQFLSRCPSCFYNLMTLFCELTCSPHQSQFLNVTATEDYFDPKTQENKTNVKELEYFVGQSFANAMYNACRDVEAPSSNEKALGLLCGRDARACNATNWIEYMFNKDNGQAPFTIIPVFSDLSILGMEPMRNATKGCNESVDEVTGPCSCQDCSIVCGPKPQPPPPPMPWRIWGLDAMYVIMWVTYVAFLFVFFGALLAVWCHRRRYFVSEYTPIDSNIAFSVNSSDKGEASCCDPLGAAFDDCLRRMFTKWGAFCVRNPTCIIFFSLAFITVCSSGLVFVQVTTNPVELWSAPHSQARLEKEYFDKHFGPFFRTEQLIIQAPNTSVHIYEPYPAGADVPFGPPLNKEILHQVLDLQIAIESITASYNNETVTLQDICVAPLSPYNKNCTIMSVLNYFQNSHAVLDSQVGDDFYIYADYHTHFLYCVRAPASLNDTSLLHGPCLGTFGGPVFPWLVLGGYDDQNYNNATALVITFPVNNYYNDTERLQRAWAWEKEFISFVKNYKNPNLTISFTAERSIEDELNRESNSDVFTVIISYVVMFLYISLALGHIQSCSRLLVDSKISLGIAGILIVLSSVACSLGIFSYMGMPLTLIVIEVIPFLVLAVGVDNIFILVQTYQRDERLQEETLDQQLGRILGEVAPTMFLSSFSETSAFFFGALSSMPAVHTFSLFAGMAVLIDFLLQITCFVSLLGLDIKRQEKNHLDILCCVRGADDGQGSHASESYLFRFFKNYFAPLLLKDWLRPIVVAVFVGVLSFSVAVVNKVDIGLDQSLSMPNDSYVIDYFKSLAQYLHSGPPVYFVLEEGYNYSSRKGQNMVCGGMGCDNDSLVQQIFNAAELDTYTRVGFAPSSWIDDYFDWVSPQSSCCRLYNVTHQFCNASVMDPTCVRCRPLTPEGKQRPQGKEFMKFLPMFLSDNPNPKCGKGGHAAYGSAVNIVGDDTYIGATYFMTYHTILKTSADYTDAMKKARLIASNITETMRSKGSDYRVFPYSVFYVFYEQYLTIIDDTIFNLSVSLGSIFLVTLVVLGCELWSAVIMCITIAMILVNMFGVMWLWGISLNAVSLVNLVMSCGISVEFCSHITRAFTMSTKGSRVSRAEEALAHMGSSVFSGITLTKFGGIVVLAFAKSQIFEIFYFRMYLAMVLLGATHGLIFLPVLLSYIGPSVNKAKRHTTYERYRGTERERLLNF
Summary of the method: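 Late endosome/lysosome membranes from NPC1-null CHO cells, or the same cells stably expressing mouse NPC1, were immobilized on ELISA plates. They were incubated with protease-cleaved Ebola GP in the presence of test compound at specified concentrations. After washing off unbound GP, membranes were solubilized in NP40 and bound GP was detected by GP1-antibody immunoblot. Results are representative of six experiments.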

SMILES | inhibition
O=C(CC12CC3CC(CC(C3)C1)C2)NCCC(=O)N1CCN(Cc2ccccc2)CC1 | Active
O=C(CC12CC3CC(CC(C3)C1)C2)NCC(=O)N1CCN(Cc2ccccc2)CC1 | Active
O=C(CC12CC3CC(CC(C3)C1)C2)NCC(=O)N1CCC(Cc2ccccc2)CC1 | Active
